Results from ChEMBL document CHEMBL3259717, “Synthetic calanolides with bactericidal activity against replicating and nonreplicating Mycobacterium tuberculosis” (J Med Chem, 2014).
Converted amounts (≈) assume the structure as drawn.

Experiments:
[1] = Selectivity index, ratio of LD50 for human HepG2 cells to MIC90 for replicating form of Mycobacterium tuberculosis H37Rv; format: toxicity, cell-based; details: read-out: Selectivity Index
Method in brief: (§1)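 HepG2 in DMEM with 10% FBS, pyruvate, glutamine, HEPES and nonessential amino acids, seeded 3000 cells/well in 384-well plates. Compound for 2 days at 1% final DMSO. ATP read by CellTiter-Glo luminescence. LD50 = 50% drop in ATP signal vs DMSO. SI = LD50/MIC90 against replicating Mtb.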

[2] = test system: Mycobacterium tuberculosis; experiment: Antibacterial activity against non-replicating form of wild type Mycobacterium tuberculosis H37Rv assessed as growth inhibition after 3 days by high-throughput screening assay; format: functional; details: 72 h
[3] = Cytotoxicity against human HepG2 cells assessed as decrease in ATP signal after 2 days by CellTiter-Glo assay; format: cell-based; details: read-out: LD50; method in brief: as §1
[4] = test system: Mycobacterium tuberculosis; experiment: Antibacterial activity against replicating form of wild type Mycobacterium tuberculosis H37Rv assessed as growth inhibition after 7 days by high-throughput screening assay; format: functional; details: 168 h
Method in brief: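 Wild-type H37Rv in 7H9 with glycerol, tyloxapol, ADN, in 96-well plates. Set up as the 384-well screen: OD580 0.01 start, compound in DMSO, 7 days at 37 °C, 20% O2, 5% CO2. OD580 read; MIC90 = 90% growth inhibition vs DMSO control.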

[5] = test system: Mycobacterium tuberculosis; experiment: Antibacterial activity against replicating form of Mycobacterium tuberculosis MC2 6220 assessed as growth inhibition after 7 days by high-throughput screening assay; format: functional; details: MC2 6220, 168 h
Method in brief: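 Attenuated Mtb mc26220 ΔpanCDΔlysA in 7H9 with glycerol, tyloxapol, OADC, casein amino acids, 240 μg/mL L-lysine, 24 μg/mL pantothenate. Mid-log cells diluted to OD580 0.01 in 384-well plates, compound in DMSO, 7 days at 37 °C, 20% O2, 5% CO2. OD580 read; MIC90 = 90% growth inhibition vs DMSO.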

[6] = test system: Mycobacterium tuberculosis; experiment: Antibacterial activity against non-replicating form of Mycobacterium tuberculosis MC2 6220 assessed as growth inhibition after 3 days by high-throughput screening assay; format: functional; details: MC2 6220, 72 h
Method in brief: (§2)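 Log-phase mc26220 washed in PBS/tyloxapol, resuspended in Sauton's-based NR medium (butyrate, 0.5 mM NaNO2, pH 5.0) at OD580 0.1. Compound exposure 3 days at 37 °C, 1% O2, 5% CO2. Then R medium added (5-fold dilution), 7 days outgrowth at 20% O2. OD580 read; MIC90 = 90% inhibition vs DMSO.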

[7] = Selectivity index, ratio of LD50 for human HepG2 cells to MIC90 for replicating form of Mycobacterium tuberculosis mc'2 6220; format: toxicity, cell-based; details: read-out: Selectivity Index; method in brief: as §1
[8] = test system: Mycobacterium tuberculosis; experiment: Antibacterial activity against non-replicating form of Mycobacterium tuberculosis MC2 6220 assessed as growth inhibition after 7 days by high-throughput screening assay; format: functional; details: MC2 6220, 168 h; method in brief: as §2
[9] = test system: Mycobacterium tuberculosis; experiment: Bactericidal activity against wild type Mycobacterium tuberculosis H37Rv infected in IFN-gamma-stimulated primary human monocyte-derived macrophages assessed as reduction of log10CFU incubated for 7 days followed by compound washout measured after 3 weeks; format: functional
Method in brief: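 Monocytes from healthy donors isolated by CD14 selection. Differentiated 2 weeks in 40% human plasma with 0.5 ng/mL GM-CSF and TNF-alpha, 10% O2. Then 5 ng/mL IFN-gamma overnight, infected with wild-type Mtb at MOI 0.1. Compound added at 24 h, 1% DMSO final, 7 days. Viability inspected visually; lysed in 0.55% Triton-X and plated on 7H11/OADC for CFU.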

[10] = Genotoxicity in mouse lymphoma cells; format: toxicity, cell-based
[11] = test system: Mycobacterium tuberculosis; experiment: Antimycobacterial activity against replicating form of Mycobacterium tuberculosis infected in African green monkey Vero cells assessed as growth inhibition; format: functional
[12] = Selectivity index, ratio of LD50 for African green monkey Vero cells to MIC for replicating form of Mycobacterium tuberculosis infected in African green monkey Vero cells; format: toxicity, cell-based; details: read-out: Selectivity Index
[13] = Cytotoxicity against African green monkey Vero cells; format: cell-based; details: chlorocebus sabaeus, read-out: LD50 (the source's name)

SMILES | CC50 at 48 h [3] [µg/mL] | MIC90 [5] [µg/mL] | MIC90 [6] [µg/mL] | selectivity ratio [7] | other results
CCCc1cc(=O)oc2c3c(cc(OCCN4CCOCC4)c12)O[C@@H]([N+](=O)[O-])[C@@H]3O | 0.8 (≈ 1.9 µM) | – | – | – | selectivity ratio [1]: 10; MIC90 [2]: 0.08 µg/mL (≈ 0.19 µM); MIC90 [4]: 0.08 µg/mL (≈ 0.19 µM)
CCCc1cc(=O)oc2c1c1c(c3oc([N+](=O)[O-])cc32)C=CC(c2ccccc2)O1 (configuration not stated) | 3 (≈ 7.44 µM) | 20 (≈ 49.6 µM) | 6 (≈ 14.9 µM) | 0.1 | –
CCCc1cc(=O)oc2c1c(OC)cc1oc([N+](=O)[O-])cc12 | 0.3 (≈ 0.989 µM) | < 0.2 | < 0.2 | > 2 | –
Cc1c(F)c(=O)oc2c1c1c(c3oc([N+](=O)[O-])cc32)C=CC(C)(C)O1 | > 50 | < 0.1 | 0.2 (≈ 0.579 µM) | > 510 | –
CCCc1cc(=O)oc2cc(N(C)C)c3c(c12)OC(C)(C)C=C3 | > 16 | > 16 | > 16 | – | MIC90 [8]: 2 µg/mL (≈ 6.38 µM)
CCCc1cc(=O)oc2cc(OCC=C(C)C)c3c(c12)OC(C)(C)C=C3 | > 18 | > 18 | > 18 | – | MIC90 [8]: 2 µg/mL (≈ 5.64 µM)
Cc1cc(=O)oc2c1c1c(c3oc([N+](=O)[O-])cc32)C=CC(C)(C)O1 | 1 (≈ 3.06 µM) | – | – | – | selectivity ratio [1]: 16; MIC90 [2]: 0.2 µg/mL (≈ 0.611 µM); MIC90 [4]: 0.08 µg/mL (≈ 0.244 µM)
Cc1c(F)c(=O)oc2c3c(c4c(c12)OC(C)(C)CC4)O[C@H]([N+](=O)[O-])[C@H]3O (relative stereo) | 13 (≈ 35.6 µM) | < 0.1 | < 0.1 | > 128 | –
O=c1oc2c3c(cc(OCCN4CCOCC4)c2c2c1CCCC2)O[C@H]([N+](=O)[O-])[C@H]3O (racemic) | 0.4 (≈ 0.925 µM) | < 1 | < 1 | > 0.3 | –
CCCc1cc(=O)oc2c1c(OCCN1CCCC1)cc1oc([N+](=O)[O-])cc12 | 1 (≈ 2.59 µM) | < 0.2 | < 0.2 | > 5 | –
CCCc1cc(=O)oc2c1c(OCCN1CCOCC1)cc1[nH]c([N+](=O)[O-])cc12 | 25 (≈ 62.3 µM) | > 50 | > 50 | < 0.5 | –
CCCc1cc(=O)oc2c3c(cc(OCCN4CCOCC4)c12)O[C@H]([N+](=O)[O-])[C@H]3O | 2 (≈ 4.76 µM) | – | – | – | selectivity ratio [1]: 20; MIC90 [2]: 0.08 µg/mL (≈ 0.19 µM); MIC90 [4]: 0.08 µg/mL (≈ 0.19 µM)
CC1(C)C=Cc2c(c3c(CN4CCSCC4)cc(=O)oc3c3cc([N+](=O)[O-])oc23)O1 | 1 (≈ 2.33 µM) | < 0.3 | < 0.3 | > 5 | –
CC1(C)CCc2c3c(c4oc(=O)c5c(c4c2O1)CCCC5)[C@H](O)[C@@H]([N+](=O)[O-])O3 | 25 (≈ 64.5 µM) | 0.4 (≈ 1.03 µM) | 0.8 (≈ 2.07 µM) | 64 | –
CCCc1cc(=O)oc2c3c(c4c(c12)OC(C)(C)C=C4)O[C@H]([N+](=O)[O-])[C@H]3O (relative stereo) | 3 (≈ 8.04 µM) | < 0.2 | < 0.2 | > 11 | –
Cc1c(F)c(=O)oc2c1c1c(c3oc([N+](=O)[O-])cc32)CCC(C)(C)O1 | > 50 | 0.8 (≈ 2.3 µM) | 2 (≈ 5.76 µM) | > 64 | –
CCCc1cc(=O)oc2cc(OCCN3CCCC3)c3c(c12)OC(C)(C)C=C3 | 19 (≈ 49.5 µM) | 19 (≈ 49.5 µM) | > 19 | 1 | –
CCCc1cc(=O)oc2c3c(cc(OCCN4CCOCC4)c12)OC(C)([N+](=O)[O-])C3O (racemic) | > 100 | 100 (≈ 230 µM) | 100 (≈ 230 µM) | > 1 | –
CCCc1cc(=O)oc2c1c(OCCN1CCOCC1)cc1oc([N+](=O)[O-])c(COC(C)=O)c12 | < 0.3 | 1 (≈ 2.11 µM) | 3 (≈ 6.32 µM) | < 0.3 | –
CCCc1cc(=O)oc2c1c(OCCN1CCOCC1)cc1oc([N+](=O)[O-])cc12 | 10 (≈ 24.9 µM) | – | – | – | selectivity ratio [1]: 125; MIC90 [2]: 0.2 µg/mL (≈ 0.497 µM); log10cfu [9]: 1; Activity [10]: Non-toxic; MIC90 [4]: 0.08 µg/mL (≈ 0.199 µM)

SMILES | CC50 at 48 h [3] [µg/mL] | MIC90 [5] [µg/mL] | MIC90 [6] [µg/mL] | selectivity ratio [7] | other results
CC1(C)CCc2c3c(c4oc(=O)c5c(c4c2O1)CCC5)[C@H](O)[C@@H]([N+](=O)[O-])O3 | 25 (≈ 67 µM) | 0.2 (≈ 0.536 µM) | 0.4 (≈ 1.07 µM) | 128 | –
CCCc1cc(=O)oc2c1c(OCc1ccc(F)cc1)cc1oc([N+](=O)[O-])cc12 | > 100 | – | – | – | selectivity ratio [1]: > 160; MIC90 [2]: 3 µg/mL (≈ 7.55 µM); log10cfu [9]: 1; Activity [10]: Non-toxic; MIC90 [4]: 0.6 µg/mL (≈ 1.51 µM)
CCCc1cc(=O)oc2cc(C#CCO)c3c(c12)OC(C)(C)C=C3 | > 16 | > 16 | > 16 | – | –
CCCc1cc(=O)oc2cc(N3CCN(C(=O)C(C)CC)CC3)c3c(c12)OC(C)(C)C=C3 (configuration not stated) | 22 (≈ 50.2 µM) | > 22 | > 22 | < 1 | –
CCc1c(F)c(=O)oc2c1c1c(c3oc([N+](=O)[O-])cc32)C=CC(C)(C)O1 | > 25 | – | – | – | selectivity ratio [1]: > 40; MIC90 [2]: 1 µg/mL (≈ 2.78 µM); MIC90 [4]: 0.6 µg/mL (≈ 1.67 µM)
CCCc1cc(=O)oc2cc(N3CCNCC3)c3c(c12)OC(C)(C)C=C3.O=C(O)C(F)(F)F | 12 | 23 | > 23 | 0.5 | –
CCCc1cc(=O)oc2cc(OCCN3CCCCC3)c3c(c12)OC(C)(C)C=C3 | > 20 | > 20 | > 20 | – | MIC90 [8]: 7 µg/mL (≈ 17.6 µM)
CCCc1cc(=O)oc2c(C(=O)O)c(O)c3c(c12)OC(C)(C)C=C3 | > 17 | > 17 | > 17 | – | –
CC1(C)C=Cc2c(c3c(CN4CCOCC4)cc(=O)oc3c3cc([N+](=O)[O-])oc23)O1 | 1 (≈ 2.42 µM) | < 0.2 | < 0.2 | > 5 | –
CCCc1cc(=O)oc2cc(N3CCN(C(=O)Nc4ccc(F)c(Cl)c4)CC3)c3c(c12)OC(C)(C)C=C3 | > 26 | > 26 | > 26 | – | –
CCCc1cc(=O)oc2c3c(c4c(c12)OC(C)(C)C=C4)O[C@H](C)[C@@H](C)[C@@H]3O [CALANOLIDE A] | – | – | – | – | MIC [11]: 3.1 µg/mL (≈ 8.37 µM); selectivity ratio [12]: 2.4; CC50 [13]: 7.6 µg/mL (≈ 20.5 µM)
CCCc1cc(=O)oc2cc(C#Cc3ccc(C)cc3)c3c(c12)OC(C)(C)C=C3 | > 19 | > 19 | > 19 | – | –
O=[N+]([O-])c1cc2ccccc2o1 | 3 (≈ 18.4 µM) | 0.2 (≈ 1.23 µM) | > 100 | 16 | –
CCCc1cc(=O)oc2cc(N3CCN(C(=O)Nc4ccc(OC)cc4)CC3)c3c(c12)OC(C)(C)C=C3 | > 25 | > 25 | > 25 | – | –
CCCc1cc(=O)oc2c3c(cc(OCCN4CCOCC4)c12)O[C@H]([N+](=O)[O-])[C@H]3C(C)C (racemic) | > 22 | 22 (≈ 49.3 µM) | > 22 | > 1 | –
CCCc1cc(=O)oc2cc(N3CCN(C(=O)Nc4ccc(OC(F)(F)F)cc4)CC3)c3c(c12)OC(C)(C)C=C3 | > 28 | > 28 | > 28 | – | –
O=C(OCCOc1cc2c(c3oc(=O)c4c(c13)CCCC4)[C@H](O)[C@@H]([N+](=O)[O-])O2)c1cnccn1 (racemic) | 0.4 (≈ 0.852 µM) | < 1 | < 1 | > 0.3 | –
CN1CCN(Cc2cc(=O)oc3c2c2c(c4oc([N+](=O)[O-])cc43)C=CC(C)(C)O2)CC1 | 3 (≈ 7.05 µM) | – | – | – | selectivity ratio [1]: 31; MIC90 [2]: 0.3 µg/mL (≈ 0.705 µM); MIC90 [4]: 0.08 µg/mL (≈ 0.188 µM)
O=[N+]([O-])C1Cc2ccccc2O1 (configuration not stated) | 3 (≈ 18.2 µM) | 0.4 (≈ 2.42 µM) | 0.4 (≈ 2.42 µM) | 6 | –
CCCc1cc(=O)oc2c1c(OCCN1CCOCC1)cc1oc([N+](=O)[O-])c(C(C)C)c12 | 22 (≈ 49.5 µM) | > 22 | > 22 | < 1 | –
